Sampled rows, rich in hits. Any-hit rate of the full collection: about 1.9%.
ABHD5-PLIN5 inh: ABHD5-PLIN5 protein interaction inhibition | Split G. princeps luciferase complementation, luminescence, 4 h | inhibition, % at 4 µM | 360,000 compounds, 0.78% hits | Q00G26+Q8WTS1;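 active = inhibition above the mean inhibition across every tested compound plus 3 SD, cut at about 22% in these data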;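 note: 0% = DMSO only wells and the 100% control is not disclosed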
Target sequence (Q00G26 whole entry, looked up): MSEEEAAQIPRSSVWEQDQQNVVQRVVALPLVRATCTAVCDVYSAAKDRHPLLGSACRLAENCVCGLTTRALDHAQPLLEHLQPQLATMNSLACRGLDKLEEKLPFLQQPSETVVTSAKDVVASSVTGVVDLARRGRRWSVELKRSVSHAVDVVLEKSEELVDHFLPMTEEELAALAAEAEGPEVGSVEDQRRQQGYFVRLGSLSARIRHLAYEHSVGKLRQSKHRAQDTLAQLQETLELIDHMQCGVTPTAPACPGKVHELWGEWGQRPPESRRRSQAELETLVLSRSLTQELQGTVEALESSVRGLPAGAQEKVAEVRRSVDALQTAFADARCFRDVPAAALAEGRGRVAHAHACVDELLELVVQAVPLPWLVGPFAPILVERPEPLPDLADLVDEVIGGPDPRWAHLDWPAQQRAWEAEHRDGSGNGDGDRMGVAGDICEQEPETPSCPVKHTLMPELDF
Target sequence (Q8WTS1 whole entry, looked up): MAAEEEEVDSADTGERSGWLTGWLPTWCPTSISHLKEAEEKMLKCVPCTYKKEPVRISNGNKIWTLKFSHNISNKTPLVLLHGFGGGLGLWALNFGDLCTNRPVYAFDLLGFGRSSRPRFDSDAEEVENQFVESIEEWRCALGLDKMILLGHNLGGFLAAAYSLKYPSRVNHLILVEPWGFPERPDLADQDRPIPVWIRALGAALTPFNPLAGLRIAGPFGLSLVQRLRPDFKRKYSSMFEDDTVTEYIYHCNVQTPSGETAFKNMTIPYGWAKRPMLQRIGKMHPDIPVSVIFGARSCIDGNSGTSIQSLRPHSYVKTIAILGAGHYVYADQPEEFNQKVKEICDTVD
HIF activator: HIF pathway transcriptional activation. activation, % at 7.5 µM (by protocol). U2OS HRE-luciferase reporter, luminescence; normalized: DMSO 0%, desferrioxamine 100%. 300,000 compounds, 0.32% hits;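 active = mean activation of at least 10% of the iron chelator positive control signal, with at least half of replicates also reaching 10%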
FXN GAA850 act: increases GAA850 frataxin promoter reporter activity; 360,000 compounds, 0.56% hits; HEK293 lucGAA850 FXN promoter luciferase reporter, 24 h; percent of 10 µM SAHA response; activation, % at 6 µM; AID 540364;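 active = activation above the average of all compounds screened plus 3 SD, cutoff fixed separately per campaign, cut at about 7.5% in these data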;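 note: 0% = DMSO wells and 100% = 10 µM SAHA wells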
TAG inh: triacylglycerol accumulation inhibition | H9c2 cells, Nile Red lipid (TAG) fluorescence; cells loaded with 200 µM oleic acid | inhibition, % at 12.5 µM | 230,000 compounds, 0.66% hits | AID 651582;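 active = pattern-corrected inhibition of lipid staining of at least 50% with the nuclear-stain viability signal not falling by more than 50%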;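 note: 0% = DMSO wells and 100% = triacsin C control wells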
Hsp70 act: switches on Hsp70 transcription. 200,000 compounds, 0.04% hits. HeLa Hsp70 promoter luciferase reporter, luminescence; scaled: vehicle 0, proteasome-inhibitor control 100%. activation, % at 10 µM;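 active = activation above the mean across all tested compounds plus 3 SD, cutoff set per campaign, cut at about 5.5% in these data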;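 note: 100% = MG132 at 30 µM as the positive control and 0% = DMSO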
Rad51 HR inh: Rad51 (human) homologous recombination inhibition; hRad51 DNA strand exchange, fluorescence dequenching; 200,000 compounds, 0.085% hits; AID 1385; inhibition, % at 10 µM;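 active = inhibition above 40% at the single screening dose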;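 note: 0% = DMSO control wells and 100% = blanks with heterologous ssDNA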
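Test system: preformed human Rad51 ssDNA filaments. Compound dosing: single dose, 10 µM final compound. Incubation: filaments 15 min 37 °C, then compound 30 min. Technique: FRET fluorescence dequenching, excitation 485 nm, emission 520 nm. Read-out basis: percent inhibition from fluorescence, normalised to plate control and blank means. Benchmarks: plate controls and plate blanks.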
H9c2 TAG conf: confirmation of triacylglycerol accumulation inhibitors | shares compounds with TAG inh | H9c2 lipid accumulation, Nile Red fluorescence; cells loaded with 200 µM oleic acid | inhibition, % at 12.5 µM | 990 compounds, 71% hits;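 active = mean inhibition across replicates of 40% or more; inactive = mean inhibition below 40%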;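 note: plate controls were DMSO only wells for no effect and Triacsin C treated wells for full effect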
An asterisk follows results filed as active; . = not tested or not shown; ! = not active in a repeat.

SMILES	ABHD5-PLIN5 inh	HIF activator	FXN GAA850 act	TAG inh	Hsp70 act	Rad51 HR inh	H9c2 TAG conf
Cc1ccc(C2=NN(CCC(=O)NCCCN3CCOCC3)C(=O)CC2)cc1	1.9	-0.3	1.6	.	.	.	.
CCc1c(C2(O)CCCCC2)[nH]c2cnccc12	0.6	.	1.8	51.3*	.	.	13.1
O=c1c(C(c2ccccc2)c2c(O)nc3n(c2=O)CCCS3)c(O)nc2n1CCCS2	7.2	-0.2	0.4	2.0	-0.1	-1.5	.
Cc1ccc(S(=O)(=O)NC2=C(N3CCN(c4ccccc4F)CC3)C(=O)c3ccccc3C2=O)cc1	-3.8	1.0	1.6	68.4*	-0.3	3.6	77.8*
CCOC(=O)Cc1ccc(Nc2nc3cc(-c4sccc4C)sc3c(=O)n2C)cc1	-1.2	.	-2.1	50.9*	.	.	70.7*
O=C1Nc2ccccc2/C1=C/c1ccc([N+](=O)[O-])cc1	19.0	0.2	-0.3	.	.	.	.
Cc1ccc(Sc2cnccc2C#N)cc1	2.3	-1.0	-0.6	.	.	.	.
C[C@H]1CN([C@@H](C)CO)C(=O)c2cc(NC(=O)Nc3cccc4ccccc34)ccc2O[C@@H]1CN(C)Cc1ccc(-c2ccccc2)cc1	12.3	.	-1.1	71.6*	.	.	70.5*
CSc1nc(NCCN(C)C)c2sc3nc(-c4ccco4)c4c(c3c2n1)CCC4	-1.1	.	1.2	51.0*	.	.	37.1
COc1ccc(-n2nc(C(=O)Nc3ccc4c(c3)OCO4)c3c4ccccc4n(C)c3c2=O)cc1	1.9	-36.6	1.1	66.3*	-0.2	-6.9	43.6*
Cc1ccc(-c2nn3c(C)nnc3c3ccccc23)cc1S(=O)(=O)NC(C)c1ccccc1 (stereo unspecified)	3.1	-0.3	1.2	50.3*	-0.4	-2.9	53.1*
CCCn1c(N)c(C(=O)COC(=O)/C=C/c2ccc(OC(F)F)c(OC)c2)c(=O)[nH]c1=O	-4.4	.	-2.9	-7.1	.	.	.
Cc1cc(C)c2nc(NC(=O)c3ccc([N+](=O)[O-])o3)sc2c1	-0.1	-5.0	-0.7	63.8*	.	.	69.9*
COc1ccccc1N1CCN(CC(=O)Nc2cc(C)nn2-c2nc(C)cc(C)n2)CC1	3.9	.	-6.2	55.4*	.	.	56.1*
Cc1ccc(C)c(S(=O)(=O)N2CCN(C(=O)CN3C(=O)C4CC=CCC4C3=O)CC2)c1 (stereo unspecified)	-4.0	.	0.2	10.9	.	.	.
CCOc1ccccc1C(=O)NCCN1CCC(n2c(=O)[nH]c3ccccc32)CC1	6.8	.	.	.	.	.	.
Cc1ccc(NC(=O)Cc2sc(C)nc2-c2ccc(C)cc2)cc1	0.4	1.1	0.4	-6.7	-0.3	2.5	.
COc1cc(/C=C/C(=O)/C=C(O)/C=C/c2ccc(O)c(OC)c2)ccc1O	13.4	.	1.6	-4.2	.	.	.
COc1ccc(CN2CCC(CO)(CCOc3ccccc3)CC2)cc1C	6.2	-0.3	0.6	-5.4	0.0	.	.
O=C(Nc1cccc(-c2csc(Nc3ccc(Cl)cc3)n2)c1)c1cc([N+](=O)[O-])cc(C(F)(F)F)c1	-6.3	0.7	0.3	55.9*	.	-3.3	50.4*
COCCCn1c(=N)c(C(=O)NCc2ccc3c(c2)OCO3)cc2c(=O)n3ccccc3nc21	2.0	-0.4	0.5	.	-0.3	-9.5	.
Cc1cc(N/N=C/c2cccc([N+](=O)[O-])c2)nc(-n2nc(C)cc2C)n1	4.7	-0.5	1.2	71.1*	.	6.5	16.4
CCn1nccc1C(=O)Nc1ccc(C(=O)OC(C)C)cc1	0.3	2.2	2.5	.	.	.	.
COc1ccc(OC)c(NS(=O)(=O)c2ccc(-c3coc(C)n3)cc2)c1	-0.2	-0.2	1.9	.	.	.	.
Cc1ccc(C(=O)Nc2cccc(C(F)(F)F)c2)cc1NC(=O)c1nccn1C	4.7	-0.1	-0.8	96.4*!	.	12.2	9.3
SMILES	ABHD5-PLIN5 inh	HIF activator	FXN GAA850 act	TAG inh	Hsp70 act	Rad51 HR inh	H9c2 TAG conf
Cn1cc(/C=N/n2cnc3scc(-c4ccc(Cl)cc4)c3c2=O)c2ccccc21	-5.2	-1.0	0.7	60.5*	0.2	3.1	69.4*
COc1ccc(OC)c(/C=C/C(=O)OCC(=O)c2c(N)n(C)c(=O)n(C)c2=O)c1	-0.4	0.1	0.6	55.7*	-0.2	6.3	-7.5
O=[N+]([O-])c1ccccc1N/N=C\c1ccccc1Cl	6.7	0.9	4.3	10.4	0.3	1.9	.
Cc1cc(NC(=O)C(C)SCC(=O)Nc2cc(Cl)ccc2N2CCN(C)CC2)no1 (stereo unspecified)	4.2	-0.6	-1.7	6.0	.	.	.
CN1N=C(N)c2cn(C3OC(COP(=O)(O)O)C(O)C3O)c3ncnc1c23 (stereo unspecified)	-6.0	.	5.0	51.8*	.	.	64.2*
Nc1c(Cl)cc(-c2csc(N3CCCC3c3nc4cc(Cl)c(Cl)cc4n3CCCO)n2)cc1Cl (stereo unspecified)	-7.8	0.0	2.4	71.4*	.	-8.8	79.2*
Brc1ccc(C2=Nn3c(nnc3-c3n[nH]c4c3CCC4)SC2)cc1	1.1	0.2	-0.2	81.2*	0.2	-1.2	84.6*
Cn1cnnc1SCC(=O)Nc1ccc2ccccc2c1	-2.4	.	-0.5	-11.1	.	.	.
CCN(CC)CCNc1nc(-n2nc(C)cc2C)nc2sc3c(c12)CC(C)(C)OC3	1.4	-0.2	-1.9	55.3*	.	-4.8	56.2*
C=CCC[C@H](Cc1ccc(F)cc1)C(=O)OC[C@@H](NC(=O)[C@@H](CC=C)CC(=O)N(CCO)Cc1ccccc1)C(C)(C)C	9.7	.	-3.9	87.3*	.	.	92.6*
Nc1ncnc2c1ncn2[C@@H]1O[C@H](CNCc2cn(CC(=O)NC3CC3)c3ccccc23)[C@@H](O)[C@H]1O	-5.4	.	1.4	76.1*	.	.	4.6
c1ccc(-c2csc(NNC3=NCCCCC3)n2)cc1	3.3	3.5	3.5	84.7*	0.0	-3.5	107.6*
CCC(=O)NC(c1ccc(C)cc1)c1cc([N+](=O)[O-])c2cccnc2c1O (stereo unspecified)	6.9	2.7	0.8	.	-0.3	9.4	.
O=C(NCCc1c[nH]c2ccccc12)C1CCC(Cn2c(=S)[nH]c3ccccc3c2=O)CC1 (stereo unspecified)	-0.3	-0.6	-4.0	65.5*	-0.2	-2.0	60.6*
Cc1nnc(NC(=O)C2CC(=O)N(c3ccc4c(c3)OCCO4)C2)s1 (stereo unspecified)	-4.7	.	0.7	3.2	.	.	.
CC(C)(C)OC(=O)N1CCC(C(=O)Nc2cccc(C(=O)NC3CC3)c2)CC1	2.0	.	1.1	-2.6	.	.	.
CNc1c(NS(=O)(=O)c2ccc3c(c2)CCCC3)c(=O)oc2ccccc12	8.8	0.7	1.2	.	.	.	.
CN(C(=O)CN1C(=O)S/C(=C\c2ccc(F)cc2)C1=O)C1CCS(=O)(=O)C1 (stereo unspecified)	0.7	-0.3	1.0	.	.	.	.

High-throughput results from PubChem.
